Experimental data taken from ChEMBL document CHEMBL1124896, “Synthesis and antitumor activity of novel 4-demethoxyanthracyclines” (1990).

How the values were obtained:
Format in all cases: functional, Mus musculus
Conditions in all cases: route intraperitoneal
[1] = test system: L1210 (1565); test: Antitumor activity against L-1210 leukemia cell line in BDF1 mice after injecting 16 mg/kg ip dose
Procedure, shortened: (§1)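 Female BDF1 mice received 10⁵ viable L-1210 ascites cells ip. Aqueous test compound was given ip starting the same day, daily five times a week for 4 weeks or until death, with five mice per dose. Read-out was T/C, the mean survival time of treated mice over untreated controls. Mice alive at 4 weeks were counted as long-term survivors.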

[2] = test system: L1210 (1565); test: Antitumor activity against L-1210 leukemia cell line in BDF1 mice after injecting 0.1 mg/kg ip dose; procedure, shortened: as §1
[3] = test system: L1210 (1565); test: Antitumor activity against L-1210 leukemia cell line in BDF1 mice after injecting 0.25 mg/kg ip dose; procedure, shortened: as §1
[4] = test system: L1210 (1565); test: Antitumor activity against L-1210 leukemia cell line in BDF1 mice after injecting 0.125 mg/kg ip dose; procedure, shortened: as §1
[5] = test system: L1210 (1565); test: Antitumor activity against L-1210 leukemia cell line in BDF1 mice after injecting 0.5 mg/kg ip dose; procedure, shortened: as §1
[6] = test system: P388; test: Antitumor activity against P-388 leukemia cell line in BDF1 mice after injecting 4 mg/kg ip dose
[7] = test system: P388; test: Antitumor activity against P-388 leukemia cell line in BDF1 mice after injecting 3.0 mg/kg ip dose
[8] = test system: P388; test: Antitumor activity against P-388 leukemia cell line in BDF1 mice after injecting 6.25 mg/kg ip dose
[9] = test system: L1210 (1565); test: Antitumor activity against L-1210 leukemia cell line in BDF1 mice after injecting 0.05 mg/kg ip dose; procedure, shortened: as §1
[10] = test system: P388; test: Antitumor activity against P-388 leukemia cell line in BDF1 mice after injecting 2.4 mg/kg ip dose
[11] = test system: L1210 (1565); test: Antitumor activity against L-1210 leukemia cell line in BDF1 mice after injecting 8 mg/kg ip dose; procedure, shortened: as §1
[12] = test system: L1210 (1565); test: Antitumor activity against L-1210 leukemia cell line in BDF1 mice after injecting 2.0 mg/kg ip dose; procedure, shortened: as §1
[13] = test system: P388; test: Antitumor activity against P-388 leukemia cell line in BDF1 mice after injecting 8.0 mg/kg ip dose
[14] = test system: L1210 (1565); test: Antitumor activity against L-1210 leukemia cell line in BDF1 mice after injecting 4 mg/kg ip dose; procedure, shortened: as §1
[15] = test system: P388; test: Antitumor activity against P-388 leukemia cell line in BDF1 mice after injecting 0.38 mg/kg ip dose
[16] = test system: L1210 (1565); test: Antitumor activity against L-1210 leukemia cell line in BDF1 mice after injecting 2 mg/kg ip dose; procedure, shortened: as §1

CC1OC(O[C@H]2C[C@](O)(C(=O)N(C)c3ccccc3)Cc3c(O)c4c(c(O)c32)C(=O)c2ccccc2C4=O)CC(N)C1O.Cl (stereo not given in full)
T/C [1]: 120%

C[C@@H]1OC(O[C@H]2C[C@](O)(CO)Cc3c(O)c4c(c(O)c32)C(=O)c2ccccc2C4=O)C[C@H](N)[C@@H]1O.Cl (stereo not given in full)
T/C [2]: 230%

COC1C(N)CC(O[C@H]2C[C@](O)(C(C)=O)Cc3c(O)c4c(c(O)c32)C(=O)c2ccccc2C4=O)OC1C.Cl (stereo not given in full)
T/C [3]: 230%

C[C@@H]1O[C@@H](O[C@H]2C[C@](O)([C@H](C)O)Cc3c(O)c4c(c(O)c32)C(=O)c2ccccc2C4=O)C[C@@H](N)[C@@H]1O.Cl (stereo in doubt; 35)
T/C ([4]; 0.125 mg/kg): 270%

C[C@@H]1O[C@@H](O[C@H]2C[C@](O)([C@@H](C)O)Cc3c(O)c4c(c(O)c32)C(=O)c2ccccc2C4=O)C[C@@H](N)[C@@H]1O.Cl
T/C [4]: 250%

C[C@@H]1O[C@@H](O[C@H]2C[C@](O)([C@H](C)O)Cc3c(O)c4c(c(O)c32)C(=O)c2ccccc2C4=O)C[C@@H](N)[C@@H]1O.Cl (stereo in doubt; 36)
T/C ([4]; 0.125 mg/kg): 360%

CC[C@@]1(O)Cc2c(O)c3c(c(O)c2[C@@H](O[C@H]2C[C@H](N)[C@@H](O)[C@H](C)O2)C1)C(=O)c1ccccc1C3=O.Cl
T/C [5]: 460% | T/C [6]: 184%

CC[C@@]1(O)Cc2c(O)c3c(c(O)c2[C@@H](O[C@H]2C[C@H](N)[C@H](O)[C@H](C)O2)C1)C(=O)c1ccccc1C3=O.Cl
T/C [5]: 420% | T/C [7]: 155%

CC1OC(O[C@H]2C[C@](O)(C(=O)Nc3ccccc3)Cc3c(O)c4c(c(O)c32)C(=O)c2ccccc2C4=O)CC(N)C1O.Cl (stereo not given in full)
T/C [1]: 120%

CC(=O)[C@]1(O)Cc2c(O)c3c(c(O)c2[C@@H](O[C@H]2C[C@@H](N)[C@@H](O)[C@H](C)O2)C1)C(=O)c1ccccc1C3=O.Cl
T/C [5]: 240%

C[C@@H]1O[C@@H](O[C@H]2C[C@@](C)(O)Cc3c(O)c4c(c(O)c32)C(=O)c2ccccc2C4=O)C[C@@H](N)[C@@H]1O.Cl
T/C [5]: 400% | T/C [8]: 192%

COC1C(N)CC(O[C@H]2C[C@](O)(CO)Cc3c(O)c4c(c(O)c32)C(=O)c2ccccc2C4=O)OC1C.Cl (stereo not given in full)
T/C [4]: 350%

CC1OC(O[C@H]2C[C@](O)(CCO)Cc3c(O)c4c(c(O)c32)C(=O)c2ccccc2C4=O)CC(N)C1O.Cl (stereo not given in full)
T/C [3]: 450%

CC(=O)[C@]1(O)Cc2c(O)c3c(c(O)c2[C@@H](O[C@H]2C[C@@H](N)[C@H](O)[C@H](C)O2)C1)C(=O)c1ccccc1C3=O.Cl
T/C [9]: 230% | T/C [10]: 174%

CC1OC(O[C@H]2C[C@](O)(C(=O)NOCc3ccccc3)Cc3c(O)c4c(c(O)c32)C(=O)c2ccccc2C4=O)CC(N)C1O.Cl (stereo not given in full)
T/C [11]: 100%

COc1cccc2c1C(=O)c1c(O)c3c(c(O)c1C2=O)C[C@@](O)(C(=O)CO)C[C@@H]3O[C@H]1C[C@H](N)[C@H](O)[C@H](C)O1 [DOXORUBICIN]
T/C [12]: 330% | T/C [13]: 174%

CC1CC(N)CC(O[C@H]2C[C@](O)(CO)Cc3c(O)c4c(c(O)c32)C(=O)c2ccccc2C4=O)O1.Cl (stereo not given in full)
T/C [4]: 280%

CC1OC(O[C@H]2C[C@](O)(C(=O)NCc3ccccc3)Cc3c(O)c4c(c(O)c32)C(=O)c2ccccc2C4=O)CC(N)C1O.Cl (stereo not given in full)
T/C [14]: 130%

COc1cccc2c1C(=O)c1c(O)c3c(c(O)c1C2=O)C[C@@](O)(C(C)=O)C[C@@H]3O[C@H]1C[C@H](N)[C@H](O)[C@H](C)O1 [DAUNORUBICIN]
T/C [5]: 290% | T/C [13]: 143%

C[C@@H]1O[C@@H](O[C@H]2C[C@](O)([C@H](C)O)Cc3c(O)c4c(c(O)c32)C(=O)c2ccccc2C4=O)C[C@@H](N)[C@@H]1O.Cl (stereo in doubt; 25)
T/C ([4]; 0.125 mg/kg): 220%

C[C@@H]1OC(O[C@H]2C[C@](O)(CO)Cc3c(O)c4c(c(O)c32)C(=O)c2ccccc2C4=O)C[C@H](N)[C@H]1O.Cl (stereo not given in full)
T/C [4]: 340% | T/C [15]: 174%

CCCNC(=O)[C@]1(O)Cc2c(O)c3c(c(O)c2[C@@H](OC2CC(N)C(O)C(C)O2)C1)C(=O)c1ccccc1C3=O.Cl (stereo not given in full)
T/C [16]: 120%

C[C@@H]1O[C@@H](O[C@H]2C[C@@](C)(O)Cc3c(O)c4c(c(O)c32)C(=O)c2ccccc2C4=O)C[C@@H](N)[C@H]1O.Cl
T/C [16]: 470%
